# Screens deposited in PubChem BioAssay by several laboratories.
# Hsp70 act = switches on Hsp70 transcription; HeLa Hsp70 promoter luciferase reporter, luminescence; scaled: vehicle 0, proteasome-inhibitor control 100%; activation, % at 10 µM; hit rate 0.04% among 200,000;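 active = activation above the mean across all tested compounds plus 3 SD, cutoff set per campaign, cut at about 5.5% in these data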
# HSF1 inh = HSF1 inhibition; NIH3T3-HGL HSE-luciferase, MG132-induced, luminescence 8 h; active compounds read low; activity change, negative = inhibition, % at 7.5 µM (by protocol); hit rate 0.77% among 300,000;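 active = more than half of replicate wells show activity change below -50%, luminescence cut by over half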;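 also: luciferase reports HSF-1 transcriptional activity via heat shock element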
# HSF-1 act = increases HSF-1 driven luciferase reporter signal; NIH3T3-HGL HSF-1 luciferase reporter, MG132, 8 h; 100% = twice DMSO control signal; activation, % at 9 µM; hit rate 1.7% among 300,000; AID 504408;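 active = mean replicate activation of at least 50% with a set share of replicates each reaching 50%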
# Rad51 HR inh = blocks human Rad51 in homologous recombination; Q06609; hRad51 DNA strand exchange, fluorescence dequenching; inhibition, % at 10 µM; hit rate 0.085% among 200,000; AID 1385;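 active = inhibition above 40% at the single screening dose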
#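 Assay system: Human Rad51 nucleoprotein filaments preassembled on unlabelled ssDNA | Reagent: Donor/quencher-labelled 47-bp dsDNA substrate | Doses: One concentration, 10 µM final | Times: 37 °C 15-min filament assembly, 30-min compound preincubation, 15-min exchange | Technique: Fluorescein emission 520 nm, excitation 485 nm | Benchmarks: Plate control and blank wells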
# HSV replic up = increases HSV replication in cells; HSV replication augmentation in cells, fold increase; maximum fold increase; hit rate 0.005% among 220,000; in the data active = maximum fold increase above about 1.5; tested in PC3 cells
# MDM2 E3 inh = inhibitors of human Mdm2 E3 ubiquitin ligase. Q00987. cell-based MDM2 ubiquitination luciferase reporter, 2 h; 0 = plate control, 100 = twice control, blank-subtracted. signal enhancement, % at 5 µM. hit rate 0.11% among 210,000;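 active = signal enhancement of 30% or more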;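 also: luminescence tracks abundance of the self-degrading MDM2-luciferase fusion protein; higher signal means inhibition of MDM2 E3 ligase activity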
# Target sequence (Q00987 whole entry, looked up, the tested form may be a part): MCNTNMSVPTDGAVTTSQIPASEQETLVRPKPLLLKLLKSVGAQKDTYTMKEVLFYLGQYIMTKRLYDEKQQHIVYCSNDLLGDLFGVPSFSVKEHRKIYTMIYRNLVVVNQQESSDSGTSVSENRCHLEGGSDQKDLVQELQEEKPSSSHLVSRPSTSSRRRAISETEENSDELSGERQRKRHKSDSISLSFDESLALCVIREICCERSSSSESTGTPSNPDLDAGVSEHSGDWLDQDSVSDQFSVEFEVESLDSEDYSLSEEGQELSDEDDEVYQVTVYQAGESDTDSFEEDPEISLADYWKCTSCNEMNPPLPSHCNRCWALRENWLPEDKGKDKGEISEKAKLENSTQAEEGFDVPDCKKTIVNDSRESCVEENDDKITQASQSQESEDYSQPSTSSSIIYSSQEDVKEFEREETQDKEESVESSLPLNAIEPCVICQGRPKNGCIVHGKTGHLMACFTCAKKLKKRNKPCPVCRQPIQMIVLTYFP
#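 Buffer or medium: Cells held in DMEM | Assay system: Stable mammalian line carrying autodegrading MDM2–luciferase fusion reporter | Quantity: 2000 cells/well | Times: 4 h settle plus 2 h compound, 37 °C | Doses: One concentration, 5 µM, with 0.2% DMSO | Technique: Luminescence with SteadyLite reagent, 15 min at room temperature | Benchmarks: Plate controls and plate blanks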
# Hits are given with their value; . = inactive; / = no result shown; ! = not confirmed by another sample. A selection: hits, their analogues and other compounds. The true share with any hit is near 2.6%.
SMILES,Hsp70 act,HSF1 inh,HSF-1 act,Rad51 HR inh,HSV replic up,MDM2 E3 inh
CN(C)/C=N/c1cnc(C(=O)c2ccc(Cl)cc2)n1C,.,.,62,.,.,.
COc1ccc(/C=C/C(=O)NC(=S)NCCc2ccc(OC)c(OC)c2)cc1,.,-61.4,.,.,.,.
COc1ccc(CCNC(=O)c2nonc2N)cc1,.,.,61,.,.,.
Cc1cccc2[nH]c(CCNC(=O)C3CCC(=O)N(CCc4cccc(F)c4)C3)nc12 (stereo not drawn),/,.,.,/,/,/
Nn1cnnc1N/N=C/c1ccc(Cl)c([N+](=O)[O-])c1,.,-97.6,.,.,.,.
CCN(CC)C(=O)CN1CCN(c2ncccn2)CC1,.,.,.,/,/,53
O=c1c2ccccc2nc(SCc2ccccc2)n1Cc1ccco1,.,.,.,.,.,.
COc1ccc(NC(=O)c2sccc2C)c([N+](=O)[O-])c1,.,.,74.2,.,.,.
O=C(Nc1nc(-c2ccccn2)cs1)c1ccc(S(=O)(=O)N2CCCCC2)cc1,/,.,.,.,.,/
Cc1ccc(-c2nc3ncccn3c2Nc2ccccc2C)o1,.,.,56.6,.,.,.
Cc1cccc(N2CCN(C(=O)CSCc3c(C)noc3C)CC2)c1C,.,.,53.7,/,/,.
COc1cccc(CNC(=O)COC(=O)C2CC3CCCC(C2)C3=O)c1 (stereo not drawn),/,.,.,/,/,/
COc1ccc2nc3cc(Cl)ccc3c(Nc3cc(C(C)C)c(O)cc3C)c2c1,/,.,186.7,.,.,.
CS(=O)(=O)c1cccc(-c2nnc(NC(=O)C3=COCCO3)o2)c1,/,.,.,/,/,/
CCn1c(-c2cccnc2Cl)nc2cc(Cl)c(Cl)cc21,.,.,.,.,.,.
O=C(CCCN1C(=O)C2CC=CCC2C1=O)Nc1ccccc1F (stereo not drawn),/,.,.,/,/,/
CC(C)Cc1nnc(NC(=O)CCc2c[nH]c3ccccc23)s1,.,.,.,.,.,.
CCCC(=O)OCCNc1cc(Sc2nccn2C)c2nonc2c1[N+](=O)[O-],.,.,290,.,.,.
O=C(Nc1ccc(N2C(=O)C3C4C=CC(C4)C3C2=O)cc1)Nc1nncs1 (stereo not drawn),/,-85.8,.,.,.,/
COc1cccc2cc(C(=O)C3=C(O)C(=O)N(c4cc(C)on4)C3c3cccs3)oc12 (stereo not drawn),/,.,.,/,/,/
COc1ccc2c(CC(=O)N3CCc4ccccc43)coc2c1,.,.,104,.,.,.
O=C1CCCC2=C1C(c1ccc(O)c(O)c1)c1c(ccc3ncccc13)N2 (stereo not drawn),.,.,.,.,.,.
CN(C)Cc1c(C(=O)N/N=C/c2ccc(OCc3c(F)cccc3Cl)cc2)nnn1-c1nonc1N,/,.,108.5,/,/,/
COc1cc(C)c(S(=O)(=O)N2CCN=C2c2ccccc2)cc1C,.,.,56.1,.,.,.
O=[N+]([O-])c1ccc(Nc2ccc(F)cc2)cc1,/,-80.9,.,/,/,/
SMILES,Hsp70 act,HSF1 inh,HSF-1 act,Rad51 HR inh,HSV replic up,MDM2 E3 inh
O=C(c1ccco1)N1CCN(c2ccc([N+](=O)[O-])cn2)CC1,/,.,.,/,/,/
CCOC(=O)/C=C/C(=O)Nc1ccc(S(=O)(=O)N(C)c2ccccc2)cc1,.,.,67.4,.,.,.
CN(C)c1ccc(NC(=O)C2C3C=CC(C3)C2C(=O)O)cc1 (stereo not drawn),/,.,.,/,/,/
O=C(/C=C/c1ccccc1Cl)Nc1ccncc1,.,.,53,.,.,.
CCN(CC)C(=O)Cn1cc(C(=O)C(=O)N(C)C2CCN(C)CC2)c2ccccc21,/,.,.,/,/,/
CCc1cccc(NC(=O)C2CCCN2S(=O)(=O)c2ccc3c(c2)CC(C)N3C(C)=O)c1 (stereo not drawn),/,.,.,/,/,/
CCCCOC(=O)c1ccc(NC(=O)c2c(N)n(C)c(=O)[nH]c2=O)cc1,/,.,.,.,.,/
COc1ccc(CN(C(=O)c2snc(C(N)=O)c2N)C(C(=O)NC2CCCC2)c2ccc(OC)c(OC)c2)cc1 (stereo not drawn),/,.,.,/,/,/
O=C(Nc1cccc(Cl)c1Cl)c1snnc1-c1ccccc1,.,-86.3,.,.,.,.
CCCCCOCC1CC(C/C(C)=N/NC(N)=S)C(=O)O1 (stereo not drawn),.,.,.,.,.,.
C=CCN(c1ccccc1)S(=O)(=O)c1cccc(C(=O)NC2CCC(O)CC2)c1 (stereo not drawn),/,.,.,/,/,/
O=C(NNC(=O)c1cc(-c2ccc(Cl)cc2)nc2ccccc12)c1csc(N2CCOCC2)n1,/,.,.,/,/,/
